Results on eight compounds are retold here after ChEMBL document CHEMBL3259732, “Vascular effects of diphenylmethoxypiperidine-derived dopamine uptake inhibitors” (2014).

What all share (format): functional
Assay [1] in a line: (§1) Vascular activity in receptor-independent rat mesenteric resistance artery assessed as inhibition of KCl-induced contraction at 3 x 10^-6 M after 5 mins. The method, boiled down: (§2)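 Receptor-independent response in rat mesenteric resistance arteries normalized to optimal diameter at 100 mmHg transmural pressure. After pre-incubation with test agent at 3 x 10^-6 M, maximal contraction to 75 mM KCl was recorded. Block was judged against control arteries, p<0.05.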

Assay [2] can be described thus: Vascular activity in receptor-dependent rat mesenteric resistance artery assessed as inhibition of noradrenaline-induced contraction at 3 x 10^-6 M after 5 mins relative to maximal response to KCl. Also on record: scale not given: the % may be the effect or the level left.
Assay [3] in a line: Vascular activity in receptor-dependent rat mesenteric resistance artery assessed as inhibition of noradrenaline-induced contraction at 3 x 10^-6 M after 5 mins. In a few lines:
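Rat mesenteric resistance arteries set to optimal diameter (OD = 0.9 L100, from the diameter at 100 mmHg transmural pressure). Rings pre-incubated with test agent at 3 x 10^-6 M, then given a dose–response curve to noradrenaline as the receptor-dependent contraction. Inhibition read against control arteries, p<0.05.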

A further assay is filed under the species Rattus norvegicus. Described as §1. The method, boiled down:
as §2

Active and inactive are the calls of the source. No cut-off for these calls is given here.

What is called inhibition is the drop in the measured response relative to a control, in per cent. Consider `CN1CCC(OC(c2ccc(F)cc2)c2ccc(F)cc2)CC1`, for which the inhibition at 3 µM in assay [1] is 70%. Also, the Activity in assay [2] is 121%. Also, the pD2 in assay [3] stood at 5.1.
As for `COC(=O)[C@H]1[C@@H](OC(=O)c2ccccc2)C[C@@H]2CC[C@H]1N2C` [COCAINE], the inhibition entry in the assay filed under Rattus norvegicus was “inactive”. Also, the Activity in assay [2] came to 130%. In addition, the pD2 in assay [3] worked out at 6.52.
For `CN1CCC(OC(c2ccccc2)c2ccc(Cl)cc2)CC1` (stereo not drawn), in assay [1], the inhibition at 3 µM is 70%. Moreover, the Activity in assay [2] is given as 113%. The pD2 in assay [3] was 5.08.
On to `CN1CCC(OC(c2ccccc2)c2ccccc2)CC1` [DIPHENYLPYRALINE], for which the inhibition at 3 µM in assay [1] was determined as 70%. In addition, the Activity in assay [2] was determined as 129%. Also, in assay [3], the pD2 was 5.38.
As to `CCCCN1CCC(OC(c2ccc(Cl)cc2)c2ccc(Cl)cc2)CC1`, the inhibition entry in the assay filed under Rattus norvegicus was “Active”. In addition, the Activity in assay [2] is recorded as 99%. For the same compound, the pD2 in assay [3] is recorded as 4.26.
`NC[C@H](O)c1ccc(O)c(O)c1.O=C(O)C(O)C(O)C(=O)O`: the Activity in assay [2] is 122%. Further, in assay [3], the pD2 was found to be 5.95.
Take `Fc1ccc(C(OC2CCNCC2)c2ccc(F)cc2)cc1`: the inhibition at 3 µM in assay [1] stood at 70%. In assay [2], the Activity is recorded as 116%. Moreover, the pD2 in assay [3] is recorded as 5.17.
Take `CC(C)N1CCC(OC(c2ccc(F)cc2)c2ccc(F)cc2)CC1`: the inhibition result in the assay listed under Rattus norvegicus was “Active”. Further, in assay [2], the Activity was 121%. Besides, the pD2 in assay [3] is listed as 4.48.
